Reference: ChEMBL document CHEMBL5329211, “Selective isoxazolopyrimidine PAT1 (SLC26A6) inhibitors for therapy of intestinal disorders” (RSC Med Chem, 2023)
The source made the active and inactive calls. The rule behind the calls is not given here.

Experiments:
[1] = biological target: T1, Pendrin (Homo sapiens) (UniProt O43511); experiment: Inhibition of SLC26A4 (unknown origin) expressed in rat FRT cells coexpressing YFP halide-sensing protein assessed as iodide-chloride exchange at 25 uM incubated for 2 sec by fluorescence quenching analysis; format: cell-based
T1 sequence (whole entry): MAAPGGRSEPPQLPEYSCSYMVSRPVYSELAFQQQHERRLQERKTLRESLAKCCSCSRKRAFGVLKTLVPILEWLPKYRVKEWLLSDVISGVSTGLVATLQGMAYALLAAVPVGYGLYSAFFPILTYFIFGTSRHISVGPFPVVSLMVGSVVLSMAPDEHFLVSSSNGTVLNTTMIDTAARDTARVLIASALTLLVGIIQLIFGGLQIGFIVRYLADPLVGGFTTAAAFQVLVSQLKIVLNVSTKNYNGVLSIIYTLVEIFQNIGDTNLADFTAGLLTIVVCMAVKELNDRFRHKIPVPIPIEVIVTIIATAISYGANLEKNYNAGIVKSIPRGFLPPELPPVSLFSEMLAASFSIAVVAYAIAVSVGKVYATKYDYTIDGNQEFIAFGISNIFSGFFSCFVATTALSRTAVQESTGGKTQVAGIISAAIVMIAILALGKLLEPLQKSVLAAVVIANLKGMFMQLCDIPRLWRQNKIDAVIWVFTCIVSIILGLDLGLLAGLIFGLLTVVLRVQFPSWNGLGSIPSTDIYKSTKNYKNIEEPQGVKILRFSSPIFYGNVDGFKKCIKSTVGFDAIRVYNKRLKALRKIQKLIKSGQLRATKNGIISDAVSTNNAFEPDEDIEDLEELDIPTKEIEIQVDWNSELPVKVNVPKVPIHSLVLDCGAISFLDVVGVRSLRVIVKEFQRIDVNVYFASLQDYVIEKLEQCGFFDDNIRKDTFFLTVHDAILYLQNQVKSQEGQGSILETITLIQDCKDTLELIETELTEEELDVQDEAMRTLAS

[2] = Cytotoxicity against rat FRT cells assessed as reduction in cell viability at 10 uM incubated for 24 hrs by alamar blue staining based analysis; format: toxicity
Procedure, shortened: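 FRT cells seeded 20,000/well and grown 24 h, then exposed to compound at 10 μM for 24 h. Vehicle control 0.1% DMSO, positive control 20% DMSO. Viability read by Alamar Blue.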

[3] = biological target: T2, Anoctamin-1 (Homo sapiens) (UniProt Q5XXA6); experiment: Inhibition of TMEM16A (unknown origin)
T2 sequence (whole entry): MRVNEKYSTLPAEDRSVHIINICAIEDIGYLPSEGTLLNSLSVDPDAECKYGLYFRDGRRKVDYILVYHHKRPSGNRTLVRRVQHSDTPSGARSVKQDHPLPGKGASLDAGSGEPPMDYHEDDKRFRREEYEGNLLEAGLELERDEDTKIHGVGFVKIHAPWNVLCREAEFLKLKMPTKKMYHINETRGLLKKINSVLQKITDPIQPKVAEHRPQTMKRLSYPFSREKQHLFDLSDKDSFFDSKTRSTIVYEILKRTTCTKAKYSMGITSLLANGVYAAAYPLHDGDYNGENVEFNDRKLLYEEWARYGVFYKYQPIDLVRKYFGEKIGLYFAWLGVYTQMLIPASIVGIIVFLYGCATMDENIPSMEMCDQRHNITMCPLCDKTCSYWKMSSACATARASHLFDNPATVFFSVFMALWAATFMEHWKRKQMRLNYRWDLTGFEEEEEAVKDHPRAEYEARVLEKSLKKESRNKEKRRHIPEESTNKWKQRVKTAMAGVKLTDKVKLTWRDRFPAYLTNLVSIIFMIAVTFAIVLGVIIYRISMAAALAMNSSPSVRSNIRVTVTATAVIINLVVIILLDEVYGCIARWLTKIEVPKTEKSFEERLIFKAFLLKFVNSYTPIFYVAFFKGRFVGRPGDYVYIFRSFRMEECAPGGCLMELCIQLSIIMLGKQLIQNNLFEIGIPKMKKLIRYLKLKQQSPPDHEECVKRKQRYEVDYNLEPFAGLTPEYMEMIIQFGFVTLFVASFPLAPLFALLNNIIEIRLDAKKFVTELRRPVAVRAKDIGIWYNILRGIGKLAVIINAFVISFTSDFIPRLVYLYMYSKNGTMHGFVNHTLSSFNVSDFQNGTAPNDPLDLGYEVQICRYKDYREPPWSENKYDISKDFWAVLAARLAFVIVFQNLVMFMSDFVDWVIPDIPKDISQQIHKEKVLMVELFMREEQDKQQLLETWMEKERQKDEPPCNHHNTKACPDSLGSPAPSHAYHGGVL

[4] = system: Mus musculus; experiment: In vivo inhibition of PAT1 in intestinal closed-loop CD-1 mouse model assessed as reduction in loop fluid volume in ileum measured for 30 mins; format: functional, organism-based
Procedure, shortened: (§1)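 Mice (wild-type CD1 or homozygous F508del CF, 10-16 wk, both sexes) fasted 24 h with free access to 5% dextrose water. Under isoflurane at 36-38 °C, 2-3 ileal loops (2-3 cm) were tied off and injected with 100 µL PBS pH 7.4 containing 30 µM inhibitor, 10 µM tenapanor or 0.1% DMSO vehicle. Loops removed at 0 or 30 min in separate mice; length and weight measured for fluid absorption. One-way ANOVA with Newman-Keuls.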

[5] = biological target: Solute carrier family 26 member 6 (Mus musculus) (UniProt Q8CIW6); experiment: Inhibition of SLC26A6 (unknown origin) expressed in rat FRT cells coexpressing YFP halide-sensing protein assessed as iodide-chloride exchange incubated for 2 sec by fluorescence quenching analysis
Sequence of Solute carrier family 26 member 6 (Mus musculus) (Q8CIW6 whole entry, looked up): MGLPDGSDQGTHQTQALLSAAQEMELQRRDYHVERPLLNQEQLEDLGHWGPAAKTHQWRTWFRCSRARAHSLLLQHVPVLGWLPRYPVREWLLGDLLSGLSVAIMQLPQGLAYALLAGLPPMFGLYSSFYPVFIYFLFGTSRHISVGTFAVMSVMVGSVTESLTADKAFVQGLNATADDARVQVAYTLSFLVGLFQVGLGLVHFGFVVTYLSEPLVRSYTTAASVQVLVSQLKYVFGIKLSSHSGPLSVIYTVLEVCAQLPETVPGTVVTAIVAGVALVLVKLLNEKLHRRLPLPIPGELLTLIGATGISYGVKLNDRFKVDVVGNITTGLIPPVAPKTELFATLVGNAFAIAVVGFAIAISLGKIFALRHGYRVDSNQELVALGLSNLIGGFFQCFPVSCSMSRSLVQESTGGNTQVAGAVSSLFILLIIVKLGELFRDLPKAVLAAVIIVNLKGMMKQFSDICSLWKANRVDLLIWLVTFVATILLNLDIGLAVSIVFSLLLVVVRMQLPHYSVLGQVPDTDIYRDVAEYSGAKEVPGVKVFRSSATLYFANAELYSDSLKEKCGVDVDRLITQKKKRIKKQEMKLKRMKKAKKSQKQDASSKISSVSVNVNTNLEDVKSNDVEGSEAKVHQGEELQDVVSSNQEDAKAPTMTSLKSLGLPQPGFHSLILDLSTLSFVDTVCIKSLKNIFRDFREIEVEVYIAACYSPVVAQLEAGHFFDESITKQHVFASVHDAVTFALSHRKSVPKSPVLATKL

[6] = In vivo inhibition of PAT1 in intestinal closed-loop CD-1 mouse model harboring CFTR delF508/delF508 mutant assessed as reduction in loop fluid volume in ileum measured for 30 mins; format: functional; conditions: 0.5 h; procedure, shortened: as §1
[7] = In vivo inhibition of PAT1 in intestinal closed-loop CD-1 mouse model assessed as reduction in loop weight/length ratio in ileum measured for 30 mins; format: functional; conditions: 0.5 h; procedure, shortened: as §1

## CCOC(=O)c1nc(N(C)Cc2ccccc2)c2c(C)noc2n1
[1]
  inhibition: inactive
[2]
  Activity: Non-Toxic
[3]
  inhibition: inactive
[4]
  inhibition: Active
[5]
  IC50: 1000 nM
[6]
  inhibition (INH): >90%
[7]
  inhibition (INH): >90%
